Test results as given in ChEMBL document CHEMBL1914454, “Novel N-linked aminopiperidine inhibitors of bacterial topoisomerase type II: broad-spectrum antibacterial agents with reduced hERG activity” (J Med Chem, 2011).
pIC50: −log10 of the molar value. Converted amounts (≈) assume the structure as drawn. Values belong to the molecule of their own block, whether it stands above or below them.

Tests used:
[1] = Clearance in Beagle dog at 3 mg/kg, iv; assay type: ADME, organism-based, Canis lupus familiaris; design: dose 3 mg/kg, route intravenous; conditions: in vivo
Method in brief: (§1)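 Plasma was sampled from 0 to 24 h and drug measured by LC–MS/MS. Parameters came from noncompartmental analysis.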

Mus musculus [2] = assay: AUC (infinity) in Staphylococcus aureus ARC516 infected in CD1 mouse neutropenic thigh infection model at 12 mg/kg, ip qd by LC-MS/MS analysis; assay type: ADME, organism-based; design: time infinity, dose 12 mg/kg, route intraperitoneal; conditions: in vivo
Method in brief: (§2)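 CD-1 mice made neutropenic with ip cyclophosphamide (150 mg/kg day −4, 100 mg/kg day −1), thigh-infected with S. aureus ARC516 (target 5 × 10⁵ cfu/thigh). Dosed ip once daily starting 2 h post-infection, in 5% dextrose with lactic acid, pH 5.0. Groups of three sacrificed at timed intervals; cardiac-puncture blood; plasma analysed by LC-MS/MS; noncompartmental analysis.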

Staphylococcus aureus [3] = assay: Antibacterial activity against methicillin-susceptible Staphylococcus aureus after 18 to 24 hrs by broth microdilution method; assay type: functional
Method in brief: (§3)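 Broth microdilution following CLSI guidelines in Mueller Hinton broth. Compounds in DMSO, diluted to 2% DMSO final, 11 doubling dilutions from 64 to 0.06 μg/mL. Incubated at 35 °C for 18−24 h; growth read by absorbance at 620 nm.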

Staphylococcus aureus [4] = assay: Antibacterial activity against Staphylococcus aureus ARC516 infected in CD1 mouse neutropenic thigh infection model assessed as 1 log reduction in colony forming unit per […] at 48 mg/kg, ip qd administered 2 hrs post-infection measured 24 hrs post-treatment relative to vehicle treated control; assay type: functional; conditions: route intraperitoneal
Method in brief: (§4)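 CD-1 mice were made neutropenic with ip cyclophosphamide, 150 mg/kg at 4 days and 100 mg/kg at 1 day before infection. Methicillin-susceptible strain, target inoculum 5 × 10⁵ cfu/thigh. Groups of five received ip drug q.d. in 5% dextrose with lactic acid, pH 5.0, starting 2 h post-infection; five mice got vehicle. At 24 h, thighs were homogenized, plated on tryptic soy agar and incubated at 37 °C overnight for cfu.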

[5] = Octanol-phosphate buffer partition coefficient, log D of the compound at pH 7.4 by LC/MS/UV analysis; conditions: octanol/phosphate buffer
Mus musculus [6] = assay: AUC (infinity) in Staphylococcus aureus ARC516 infected in CD1 mouse neutropenic thigh infection model at 36 mg/kg, ip qd by LC-MS/MS analysis; assay type: ADME, organism-based; design: dose 36 mg/kg, route intraperitoneal, time infinity; conditions: in vivo
Method in brief: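 Plasma exposure in CD-1 mice, measured for analysis of the efficacy studies. Groups of three mice were sacrificed at timed intervals and whole blood was drawn by cardiac puncture. Plasma compound levels were measured by LC–MS/MS, and parameters were estimated by a noncompartmental model.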

Mus musculus [7] = assay: AUC (infinity) in Staphylococcus aureus ARC516 infected in CD1 mouse neutropenic thigh infection model at 24 mg/kg, ip qd by LC-MS/MS analysis; assay type: ADME, organism-based; design: time infinity, dose 24 mg/kg, route intraperitoneal; conditions: in vivo; method in brief: as §2
[8] = Inhibition of Escherichia coli ATPase activity of topoisomerase 4 ParC/ParE subunit assessed as reduction in inorganic phosphate production after 24 hrs by ammonium molybdate/malachite-green based assay
Method in brief: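 Each reaction contained 0.5 nM each of E. coli ParC and ParE, 0.16 mM ATP and 0.005 mg/mL sheared salmon sperm DNA in 20 mM Tris pH 8.0 with 50 mM ammonium acetate, 8.0 mM MgCl₂, 0.5 mM EDTA, 5 mM DTT, 2.5% glycerol and 0.005% Brij-35. Compound dilution series; 24 h at room temperature. Quenched with malachite green; absorbance read at 650 nm. IC50 is the mean of three replicate experiments.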

[9] = Volume of distribution in Beagle dog at 3 mg/kg, iv; assay type: ADME, organism-based, Canis lupus familiaris; design: dose 3 mg/kg, route intravenous; conditions: in vivo; method in brief: as §1
Pseudomonas aeruginosa = assay: Antibacterial activity against Pseudomonas aeruginosa PAO1 after 18 to 24 hrs by broth microdilution method; assay type: functional; method in brief: as §3
Streptococcus pneumoniae = assay: Antibacterial activity against penicillin-susceptible Streptococcus pneumoniae D39 after 18 to 24 hrs by broth microdilution method; assay type: functional
Method in brief: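 CLSI broth microdilution in 2.2% (w/v) Mueller Hinton broth with 0.65% (v/v) lysed horse blood. Compounds diluted from DMSO to 2% DMSO final, 11 doubling dilutions from 64 to 0.06 μg/mL. Incubated at 35 °C for 18−24 h; read at 620 nm.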

[10] = Fraction unbound in human plasma at 10 uM after 16 hrs by equilibrium dialysis
[11] = Half life in Beagle dog at 3 mg/kg, iv; assay type: ADME, organism-based, Canis lupus familiaris; design: dose 3 mg/kg, route intravenous; conditions: in vivo; method in brief: as §1
[12] = Clearance in Wistar Han rat at 4 mg/kg, iv; assay type: ADME, organism-based; design: dose 4 mg/kg, route intravenous; conditions: in vivo
Method in brief: (§5)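 Groups of three Wistar Han rats received a bolus injection into a cannulated jugular vein. Serial 200 μL whole-blood samples taken over time; plasma drug measured by LC-MS/MS; parameters estimated by noncompartmental analysis.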

[13] = Volume of distribution in Wistar Han rat at 4 mg/kg, iv; assay type: ADME, organism-based; design: dose 4 mg/kg, route intravenous; conditions: in vivo; method in brief: as §5
[14] = Half life in Wistar Han rat at 4 mg/kg, iv; assay type: ADME, organism-based; design: dose 4 mg/kg, route intravenous; conditions: in vivo; method in brief: as §5
Staphylococcus aureus [15] = assay: Antibacterial activity against Staphylococcus aureus ARC516 infected in CD1 mouse neutropenic thigh infection model assessed as 1 log reduction in colony forming unit per […] at 24 mg/kg, ip qd administered 2 hrs post-infection measured 24 hrs post-treatment relative to vehicle treated control; assay type: functional; conditions: route intraperitoneal; method in brief: as §4
Staphylococcus aureus [16] = assay: Antibacterial activity against Staphylococcus aureus ARC516 infected in CD1 mouse neutropenic thigh infection model assessed as 1 log reduction in colony forming unit per […] at 12 mg/kg, ip qd administered 2 hrs post-infection measured 24 hrs post-treatment relative to vehicle treated control; assay type: functional; conditions: route intraperitoneal; method in brief: as §4
Staphylococcus aureus [17] = assay: Antibacterial activity against Staphylococcus aureus ARC516 infected in CD1 mouse neutropenic thigh infection model assessed as 1 log reduction in colony forming unit per […] at 36 mg/kg, ip qd administered 2 hrs post-infection measured 24 hrs post-treatment relative to vehicle treated control; assay type: functional; conditions: route intraperitoneal; method in brief: as §4
Escherichia coli = assay: Antibacterial activity against Escherichia coli W3110 after 18 to 24 hrs by broth microdilution method; assay type: functional; conditions: K-12 substr. W3110; method in brief: as §3
[18] = AUC in Wistar Han rat at 4 mg/kg, iv; assay type: ADME, organism-based; design: dose 4 mg/kg, route intravenous; conditions: plasma; method in brief: as §5
Mus musculus [19] = assay: AUC (infinity) in Staphylococcus aureus ARC516 infected in CD1 mouse neutropenic thigh infection model at 48 mg/kg, ip qd by LC-MS/MS analysis; assay type: ADME, organism-based; design: dose 48 mg/kg, route intraperitoneal, time infinity; conditions: in vivo; method in brief: as §2
[20] = molecular target: Voltage-gated inwardly rectifying potassium channel KCNH2 (Homo sapiens, UniProt Q12809); assay: Inhibition of human ERG by ionworks HT assay
Sequence of Voltage-gated inwardly rectifying potassium channel KCNH2 (Q12809 whole entry): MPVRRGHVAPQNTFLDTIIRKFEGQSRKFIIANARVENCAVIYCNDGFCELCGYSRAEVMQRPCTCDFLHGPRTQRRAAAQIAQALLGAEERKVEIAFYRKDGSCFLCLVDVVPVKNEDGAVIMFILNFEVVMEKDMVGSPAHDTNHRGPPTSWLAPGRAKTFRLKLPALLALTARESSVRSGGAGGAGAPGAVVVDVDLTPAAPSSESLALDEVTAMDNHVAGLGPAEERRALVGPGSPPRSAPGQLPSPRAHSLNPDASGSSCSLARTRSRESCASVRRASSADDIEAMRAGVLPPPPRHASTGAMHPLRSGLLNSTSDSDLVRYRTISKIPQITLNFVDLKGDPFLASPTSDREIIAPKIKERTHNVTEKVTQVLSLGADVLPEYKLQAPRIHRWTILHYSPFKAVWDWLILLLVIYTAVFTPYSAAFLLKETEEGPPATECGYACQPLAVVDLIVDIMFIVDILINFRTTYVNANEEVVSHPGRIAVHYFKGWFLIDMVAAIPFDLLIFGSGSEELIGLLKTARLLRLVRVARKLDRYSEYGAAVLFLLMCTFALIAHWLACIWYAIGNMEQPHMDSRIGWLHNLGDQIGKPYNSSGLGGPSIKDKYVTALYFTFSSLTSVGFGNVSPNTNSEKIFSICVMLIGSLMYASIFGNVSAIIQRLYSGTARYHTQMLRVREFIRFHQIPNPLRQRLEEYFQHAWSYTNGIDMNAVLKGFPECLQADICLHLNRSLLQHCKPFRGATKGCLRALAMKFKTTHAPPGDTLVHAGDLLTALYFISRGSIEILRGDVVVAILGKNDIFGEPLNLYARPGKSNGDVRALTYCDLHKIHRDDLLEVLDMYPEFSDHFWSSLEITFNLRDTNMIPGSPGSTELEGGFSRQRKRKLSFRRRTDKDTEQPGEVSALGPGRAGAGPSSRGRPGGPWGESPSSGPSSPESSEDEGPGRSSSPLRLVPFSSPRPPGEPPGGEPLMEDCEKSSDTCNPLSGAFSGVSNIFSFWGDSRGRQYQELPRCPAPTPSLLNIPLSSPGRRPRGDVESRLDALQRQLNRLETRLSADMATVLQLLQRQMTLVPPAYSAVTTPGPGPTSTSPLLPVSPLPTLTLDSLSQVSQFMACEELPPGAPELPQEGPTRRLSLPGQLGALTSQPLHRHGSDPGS

[21] = AUC in Beagle dog at 3 mg/kg, iv; assay type: ADME, organism-based, Canis lupus familiaris; design: dose 3 mg/kg, route intravenous; conditions: plasma; method in brief: as §1
Mus musculus [22] = assay: AUC (infinity) in Staphylococcus aureus ARC516 infected in CD1 mouse neutropenic thigh infection model at 20 mg/kg, ip qd by LC-MS/MS analysis; assay type: ADME, organism-based; design: time infinity, dose 20 mg/kg, route intraperitoneal; conditions: in vivo
Method in brief: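 Exposure in neutropenic CD-1 mice thigh-infected with S. aureus ARC516 (target 5 × 10⁵ cfu/thigh), dosed ip once daily from 2 h post-infection. Groups of three killed at timed intervals; blood taken by cardiac puncture. Plasma drug measured by LC-MS/MS; parameters from a noncompartmental model.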

Staphylococcus aureus [23] = assay: Antibacterial activity against Staphylococcus aureus ARC516 infected in CD1 mouse neutropenic thigh infection model assessed as 1 log reduction in colony forming unit per […] at 20 mg/kg, ip qd administered 2 hrs post-infection measured 24 hrs post-treatment relative to vehicle treated control; assay type: functional; conditions: route intraperitoneal
Method in brief: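 Mice rendered neutropenic with ip cyclophosphamide (150 mg/kg 4 days and 100 mg/kg 1 day before infection), then infected with MSSA ARC516 at a target 5 × 10⁵ cfu/thigh. Groups of five dosed ip once daily from 2 h post-infection; vehicle group of five. At 24 h after treatment start, thighs homogenized and plated on tryptic soy agar, 37 °C overnight, cfu counted.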

clearance [1]: 21 mL/min/kg
AUC (Mus musculus [2]): 0.47 µg/h/mL
MIC (Staphylococcus aureus [3]): 0.02 µg/mL (≈ 0.0443 µM)
logD [5]: 0.93
AUC (Mus musculus [6]): 1.17 µg/h/mL
AUC (Mus musculus [7]): 0.76 µg/h/mL
pIC50 [8]: 8.30
Vd [9]: 11 L/kg
MIC (Pseudomonas aeruginosa): 4 µg/mL (≈ 8.86 µM)
MIC (Streptococcus pneumoniae): 0.06 µg/mL (≈ 0.133 µM)
fraction unbound at 16 h, 10 µM [10]: 0.57
half-life [11]: 8.3 h
clearance [12]: 338 mL/min/kg
Vd [13]: 32 L/kg
half-life [14]: 2.8 h
MIC (Escherichia coli): 0.5 µg/mL (≈ 1.11 µM)
AUC [18]: 190 ng·h/mL
AUC (Mus musculus [19]): 1.79 µg/h/mL
AUC [21]: 2300 ng·h/mL
Structure (SMILES): COc1ccc2ncc(=O)n(CCN3CCC(NCc4cc5c(cn4)OCCO5)CC3)c2c1
FC (Staphylococcus aureus [4]): 2.79
FC (Staphylococcus aureus [15]): 1.17
FC (Staphylococcus aureus [16]): 0.05
FC (Staphylococcus aureus [17]): 1.5
pIC50 [20]: 4.72

AUC (Mus musculus [22]): 2.5 µg/h/mL
Structure (SMILES): C[C@H]1COc2c(N3CCN(C)CC3)c(F)cc3c(=O)c(C(=O)O)cn1c23.C[C@H]1COc2c(N3CCN(C)CC3)c(F)cc3c(=O)c(C(=O)O)cn1c23.O [LEVOFLOXACIN]
FC (Staphylococcus aureus [23]): 1.46
